Assay results taken from PubChem BioAssay.
Active and inactive are the calls of the source.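 How the source made its calls, unless noted: active means viability at or under a set limit in both replicates, limit being median viability minus 3 SD (cut at about 48% in these data, passing the limit was not always enough); inconclusive means at or under the limit in just one replicate; inactive means at or above the limit in both replicates.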

What was measured:
[1] = SK-BR-3 cell growth inhibitors, pilot screen, 24 h, human (AID 572;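 active means viability at or below 10% of carrier control in both of two separate runs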;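 further: compound exposure lasted between 18 and 24 h rather than exactly 24 h; 100% = carrier-treated control wells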); conditions: SK-BR-3 viability, CellTiter-Glo luminescence, at 10 µM, stronger effect = lower value
[2] = HUVEC growth inhibition – cell-based, human, primary screen (AID 575;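 active means viability at or below 30% in both replicate assays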;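 further: 100% = median of untreated cell wells with 0.1% DMSO on each plate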); conditions: HUVEC proliferation, CellTiter-Glo luminescence, 72 h; at 10 µM; stronger effect = lower value
In short: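 System – primary HUVEC, no more than 12 passages · Medium – Low-serum (2% FBS) EBM, supplemented · Times – 72 h exposure, 37 °C, 5% CO2, 30 min RT equilibration · Measured by – luminescent ATP assay · Read-out – % viability relative to median vehicle-well signal on each plate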

[3] = growth inhibitors of H69AR lung tumor, primary screen, human, duplicate replicates (AID 580); conditions: H69AR lung tumor cells viability, ATP luminescence, 72 h; at 10 µM; stronger effect = lower value;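 further: 100% = mean luminescence of untreated wells and 0% = no signal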
[4] = reversal of MRP1-mediated doxorubicin resistance, pilot screen, H69AR cells, doxorubicin co-treatment (AID 601;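 active means viability loss from added drug above about 55%, and viability with drug at most 40%, in both replicates, limit read from the data, passing the limit was not always enough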); conditions: CellTiter-Glo, 72 h, at 10 µM; for differential viability (reversal): stronger effect = higher value
[5] = 384-well plate pilot, post-Golgi transport modulator project, inhibition of yeast transport mutant growth (AID 636; in the data active means inhibition above about 31%); conditions: absorbance 615 nm, about 18 h, stronger effect = higher value
[6] = growth suppression of yeast trafficking mutant, preliminary HTS, modulators of trafficking downstream of Golgi apparatus project, 1536-format plate, OD 615 nm (AID 637; in the data active means inhibition above about 30%); conditions: yeast transport mutant growth, absorbance 615 nm, 18 h; stronger effect = higher value
[7] = H69AR cells + 2 uM doxorubicin, measured here: viability with 2 uM doxorubicin, stronger effect = lower value
[8] = H69AR cells, compound alone cytotoxicity

Row | Structure (SMILES) | viability [1] | viability [2] | viability [3] | differential viability (reversal) ([4]; H69AR cells + 2 uM doxorubicin) | viability [4, 7] | viability [4, 8] | inhibition [5] | inhibition [6]
1 | CN1CCN(C(=O)c2ccc3c(=O)n(CCc4ccccc4)c(=S)[nH]c3c2)CC1 | 102% (inactive) | 66.2% (inactive) | 81.6% (inactive) | 25.3% (inactive) | 56.3% | 81.6% | -1.95% (inactive) | -2.46% (inactive)
2 | CCc1nc(SCC(=O)NCc2ccco2)c2c3c(sc2n1)CCCC3 | 97% (inactive) | 78.8% (inactive) | 67.8% (inactive) | -9.31% (inactive) | 77.1% | 67.8% | -3.12% (inactive) | -3.44% (inactive)
3 | O=C1c2ccccc2NC(c2cccc(F)c2)N1Cc1ccco1 (centres undefined) | 53% (inactive) | 103% (inactive) | 92% (inactive) | 4.72% (inactive) | 87.3% | 92% | -6.85% (inactive) | -1.64% (inactive)
4 | CC(C)c1ccc(CNc2ccc(N3CCOCC3)cc2)cc1 | 74% (inactive) | 81.7% (inactive) | 88.4% (inactive) | 0.93% (inactive) | 87.5% | 88.4% | -6.89% (inactive) | -5.82% (inactive)
5 | CCOC(=O)C1CCN(c2cc(C)nc3cc(-c4cccc(F)c4)nn23)CC1 | 86% (inactive) | 105% (inactive) | 90.4% (inactive) | 7.95% (inactive) | 82.4% | 90.4% | -3.78% (inactive) | -6.91% (inactive)
6 | O=C(NS(=O)(=O)c1ccc(NC(=O)C2CCCO2)cc1)c1ccccc1 (centres undefined) | 79% (inactive) | 103% (inactive) | 92.8% (inactive) | 4.17% (inactive) | 88.7% | 92.8% | -6.35% (inactive) | -0.55% (inactive)
7 | CCN(CC)C(=O)C1=C(C)Nc2nnnn2C1c1cccnc1 (centres undefined) | 94% (inactive) | 109% (inactive) | 93.8% (inactive) | 4.5% (inactive) | 89.3% | 93.8% | 0.52% (inactive) | 3.11% (inactive)
8 | COc1ccc(C)cc1-n1nnnc1SC/C(O)=C(\C#N)c1nc2ccccc2[nH]1 | 96% (inactive) | 86.6% (inactive) | 85.2% (inactive) | -13.1% (inactive) | 98.4% | 85.2% | -4.11% (inactive) | 1.27% (inactive)
9 | O=C(NCC(=O)N(c1cccnc1)C(C(=O)NC1CCCCC1)c1cccnc1)c1ccco1 (centres undefined) | 111% (inactive) | 113% (inactive) | 109% (inactive) | 9.06% (inactive) | 99.9% | 109% | -3.07% (inactive) | 4.91% (inactive)
10 | CS(=O)(=O)N(CC(=O)NCCSCc1cccc(Cl)c1)c1ccc2c(c1)OCO2 | 94% (inactive) | 97.9% (inactive) | 93.4% (inactive) | -4.33% (inactive) | 97.8% | 93.4% | -2.21% (inactive) | -2.62% (inactive)
11 | O=C(Nc1ccon1)c1cccc(S(=O)(=O)N2CCCC2)c1 | 96% (inactive) | 99.5% (inactive) | 87.8% (inactive) | -10.9% (inactive) | 98.8% | 87.8% | -2.53% (inactive) | -0.55% (inactive)
12 | Cc1nnc(SCCn2c(Br)nc3c2c(=O)n(C)c(=O)n3C)s1 | 95% (inactive) | 106% (inactive) | 98.2% (inactive) | 0.705% (inactive) | 97.5% | 98.2% | -1.76% (inactive) | -5.09% (inactive)
13 | Cn1c(NC(=O)c2cccc(Cn3cc(Cl)cn3)c2)nc2ccccc21 | 83% (inactive) | 72.4% (inactive) | 68.9% (inactive) | 0.885% (inactive) | 68% | 68.9% | -4.93% (inactive) | -2.79% (inactive)
